FN deposition inh – fibronectin deposition inhibition. inhibition, % at 12.6 µM. 350,000 tested, 0.086% active. AID 743247. AH1F fibroblasts, Alexa488-fibronectin deposition fluorescence, overnight;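 active = mean inhibition across replicates of 30% or more, regardless of how many single replicates reach that level; inconclusive = mean under 30% yet at least half of replicates reach 30%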;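 also: positive control wells lacked labelled fibronectin entirely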
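Assay system: AH1F fibroblast monolayer, labelled fibronectin deposition. Amount: 10000 cells per well. Also added: labelled fibronectin 24 nM. Compound: single-point pinned compound. Incubation: cell attachment 1 h, compound and FN exposure overnight. Detection: fluorescence after three HBSS washes, excitation 485 nm, emission 525 nm. Read-out: inhibition of fibronectin deposition signal.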
HIV Env fusion – HIV envelope-mediated fusion inhibition. 360,000 tested, 1.1% active. inhibition, % at 12.3 µM. HeLa-JRFL Env/CEM21 cell fusion, luciferase;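 active = mean replicate inhibition score of at least 50 and every replicate individually at or above 50; inconclusive = only one of the two criteria met; inactive = mean below 50 and not all replicates reaching 50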;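 also: 0% = plate neutral controls and 100% = maraviroc near 300 nM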
Ecoli rRNA inh – inhibits bacterial ribosomal RNA function over humanized ribosomes; E. coli WT GFP vs humanized-ribosome RFP mutants, fluorescence, 24 h; active compounds read low; DMSO median 0, no signal -100; GFP signal change (wild-type ribosome), % (test concentration not listed); 350,000 tested, 1.6% active;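 active = significant combined selectivity score with lowered wild-type GFP, culture density cut under 30%, mutant RFP and density less affected; inactive = any of these conditions unmet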
PGC1a acetyl inh – lowers PGC1a acetylation signal in U2OS cells. inhibition, % at 15.6 µM. 350,000 tested, 0.17% active. AlphaScreen anti-acetyl-lysine; with virally co-expressed GCN5 acetyltransferase;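 active = every replicate shows inhibition of at least 40%; inconclusive = mean inhibition at least 40% but some replicate below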;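 also: 0% = neutral control wells and 100% = positive control wells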
DENV2 CPE – DENV2-induced cell death inhibition; DENV2-infected cells, cytopathic effect rescue, plate reader; CPE inhibition, % at 9.99 µM; 350,000 tested, 1.7% active; AID 651640; in the data active = CPE inhibition above about 20%, passing the limit was not always enough; inconclusive = no clear call, values can overlap the other calls; tested in BHK-21 cells;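 also: 0% = median of neutral control wells and 100% = median of positive control wells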
PglD DTNB – inhibitors of Campylobacter jejuni PglD acetyltransferase | purified PglD enzyme, DTNB colorimetric CoA detection | inhibition, % at 12.5 µM | 360,000 tested, 0.098% active; in the data active = inhibition above about 16%, passing the limit was not always enough; inconclusive = no clear call, values can overlap the other calls
An asterisk follows results filed as active; ? = inconclusive; nt = no result shown; [ ] = dose if it differs, or a comment. Hits are enriched below; roughly 3.5% of the tested compounds scored in any of these assays.

SMILES | FN deposition inh | HIV Env fusion | Ecoli rRNA inh | PGC1a acetyl inh | DENV2 CPE | PglD DTNB
CN(CCO)S(=O)(=O)c1ccc2c(c1)C(=NO)c1cc(S(=O)(=O)N(C)CCO)ccc1-2 | 1.8 | 11.7 | -27.1* | -14.3 | 1.6 | 0.1
C[C@H]1CCCCO[C@@H](CN(C)C(=O)Nc2ccc(F)cc2)[C@@H](C)CN([C@@H](C)CO)C(=O)c2cc(NS(=O)(=O)c3cn(C)cn3)ccc2O1 | 0.6 | 21.9[16.7 µM] | -3.7 | 0.4 | -7.6 | -0.8
CCC(=O)N1CC2(CN(Cc3ccc(Cl)cc3)C2)c2c([nH]c3cc(OC)ccc23)[C@H]1CO | nt | nt | 0.3 | 6.5 | -8.4 | nt
O=C(Nc1ccccc1Cl)c1cnccn1 | nt | -37.6 | nt | -2.0 | nt | 3.1
Clc1ccccc1C1=Nn2c(nnc2-c2ccncc2)SC1 | 11.5 | 92.0* | nt | 18.5 | nt | -3.1
CNC(=O)c1c(NC(=O)c2ccc(S(=O)(=O)N(C)c3ccccc3)cc2)sc2c1CCN(C(C)C)C2 | 5.2 | 4.6 | -4.8 | nt | 96.1* | nt
COc1cccc(CNC(=O)[C@H]2CCCN2C(=O)C2CCCN2C(=O)c2ccc(OC)c(F)c2)c1 (stereo partly drawn) | -10.7 | -29.7 | 23.9 | nt | 27.7* | nt
CCOC(=O)C1CCN(c2ncnc3c(C)csc23)CC1 | -6.8 | -14.7 | -25.4* | nt | 3.3 | nt
O=C(NCCc1ccc(C(F)(F)F)cc1)C1CCC(=O)N(CCCc2ccccc2)C1 (stereo not drawn) | 5.4 | 13.9 | -45.7* | 7.4 | -2.0 | 3.8
O=[N+]([O-])c1ccccc1Nc1c2ccccc2nc2ccccc12 | 13.5 | 62.0* | 9.9 | nt | -2.9 | nt
C[C@@H]1CN([C@H](C)CO)C(=O)c2cc(NC(=O)Nc3ccc(F)cc3)ccc2O[C@H]1CN(C)S(=O)(=O)c1cn(C)cn1 | nt | -8.0[16.7 µM] | 2.9 | 1.4 | 10.0 | 1.6
C[C@H](CO)N1C[C@H](C)[C@H](CN(C)Cc2ccc(C(=O)O)cc2)Oc2ncc(C3=CCCC3)cc2C1=O | 1.9 | -21.5[16.7 µM] | -0.7 | 4.4 | -6.6 | -0.7
C/C(=N\NC(=S)NC1CCCCC1)c1c(F)cccc1F | -4.3 | 13.2 | -56.4 | nt | -3.3 | 7.0
Cc1ccc(S(=O)(=O)Nc2ccc3c(c2)C(=O)N([C@@H](C)CO)C[C@H](C)[C@H](CN(C)C(=O)NC(C)C)O3)cc1 | nt | 20.1[16.7 µM] | 3.2 | -15.5 | 31.9* | -2.0
Cc1ccc(C(O)(C(=O)NN(C(=O)c2ccccc2)c2ccccc2)c2ccc(C)cc2)cc1 | 10.2 | -26.4 | nt | nt | -6.4 | nt
C[C@@H]1CN([C@@H](C)CO)C(=O)c2cc(NC(=O)c3ccncc3)ccc2O[C@@H]1CN(C)C(=O)NC1CCCCC1 | nt | nt | 0.3 | 1.1 | 0.7 | -2.9
Cc1ccc(NC(=O)CN2CCC(NC(=O)c3cccc(F)c3)CC2)cc1C | -5.6 | 6.5 | -1.8 | 5.7 | 34.2* | -0.6
Cc1cccc(NCc2cc(Cl)ccc2O)n1 | nt | nt | -51.7* | -9.3 | -0.3 | -2.6
COc1ccc(C(=O)Nc2ccc(OCc3ccccc3)cc2)cc1[N+](=O)[O-] | 2.9 | -50.7 | nt | nt | nt | -5.1
COc1ccc(-c2cnc3c(c2)C(=O)N([C@@H](C)CO)C[C@H](C)[C@@H](CN(C)C(=O)NC2CCCC2)O3)cc1 | -18.1 | 20.0[16.7 µM] | 2.3 | 2.2 | 15.7 | -2.0
CCCCn1nnc(NC(=O)c2ccc(-c3ccccc3[N+](=O)[O-])o2)n1 | -1.4 | -24.8 | -19.0 | nt | 3.4 | -3.0
COc1ccc2c3c([nH]c2c1)[C@@H](CO)N(C(=O)CN1CCOCC1)CC31CCN(C(=O)NC(C)C)CC1 | nt | -9.4[16.7 µM] | 3.1 | nt | -1.0 | nt
CC=Cc1ccc2n(c1=O)C[C@H]1[C@H](CO)[C@@H](C(=O)NCC)N(Cc3cccc(F)c3)[C@@H]21 (mixture of isomers) | 0.7 | nt | -0.4 | nt | -3.8 | 1.9
O=C(C[C@H]1CC[C@@H](NS(=O)(=O)c2cccc(F)c2)[C@H](CO)O1)N1CCCCC1 | -4.5 | -1.9[16.7 µM] | 1.7 | -1.0 | 25.4* | 1.4
CC(=O)NC[C@@H]1[C@@H](c2ccc(-c3ccccc3F)cc2)[C@@H](CO)N1C(C)=O | 2.1 | nt | 0.0 | 5.0 | 20.0* | -0.7
SMILES | FN deposition inh | HIV Env fusion | Ecoli rRNA inh | PGC1a acetyl inh | DENV2 CPE | PglD DTNB
Cc1ccc(S(=O)(=O)N[C@H]2CC[C@@H](CCNS(=O)(=O)Cc3ccccc3)O[C@H]2CO)cc1 | -16.3 | -14.7[16.7 µM] | -0.3 | 0.8 | -5.1 | 0.3
Cc1cc(N2CCN(C(c3ccnc4ccccc34)c3nnnn3-c3c(C)cccc3C)CC2)c2ccccc2n1 (stereo not drawn) | 12.7 | 3.8 | -25.6* | nt | 7.7 | nt
Cc1ccc(CNC(=O)CCS(=O)(=O)c2ccc(Cl)cc2)cc1 | 2.2 | 4.0 | nt | -2.5 | nt | 9.1
COc1ccc(-c2nc(-c3ccc(O)cc3O)cs2)cc1OC | 4.6 | -105.9 | nt | nt | -4.1 | 6.4
CCCCCCCCN1C(=O)[C@H](CC(=O)NCCCCc2ccccc2)C[C@@]2(C(=O)OC)CC(C)(C)CC=C12 | 3.5 | 12.5 | nt | nt | 35.0* | nt
COc1ccc(/C(C)=N/NC(=O)Cc2c(C)nc(C)[nH]c2=O)cc1 | 7.4 | -11.7 | 21.4 | 7.2 | 1.0 | nt
CN(C)C(=O)c1cccc(-c2ccc3c(c2)[C@@H]2[C@@H](CCN2C(=O)c2cccc(F)c2)[C@H](CO)N3C)c1 | 0.4 | nt | -3.3 | -4.6 | 39.0* | 1.6
CNC(=O)C[C@H]1CC[C@@H]2[C@H](COc3ccc(NC(=O)Nc4ccccc4F)cc3C(=O)N2C)O1 | -10.9 | -1.5[16.7 µM] | -0.7 | -0.5 | 4.7 | 0.8
Cc1ccc(NC(=O)c2ccc3c(c2)CCN3S(C)(=O)=O)cc1 | 4.6 | -17.0 | -11.7 | nt | 30.1* | -1.8
CCOCCCNC(=O)C(c1ccc(Cl)cc1)N(Cc1cccs1)C(=O)c1ccccn1 (stereo not drawn) | nt | 8.9 | -23.0* | -1.6 | -3.0 | nt
COc1ccc(CNC(=O)C[C@@H]2C=C[C@@H](NC(=O)CN(C)C)[C@H](CO)O2)cc1 | nt | -1.7[16.7 µM] | -0.9 | 0.8 | 0.6 | -4.3
Cc1onc(-c2ccc(Cl)cc2)c1-c1ccnc(SCC(=O)Nc2cc(Cl)cc(Cl)c2)n1 | 2.8 | 75.5* | nt | nt | -5.6 | nt
CC(=O)N(C)C[C@H]1Oc2ncc(C#Cc3cccc(F)c3)cc2C(=O)N([C@@H](C)CO)C[C@@H]1C | 5.4 | 13.6[16.7 µM] | 3.2 | -0.6 | 12.5 | 2.6
Cc1onc(-c2c(F)cccc2Cl)c1C(=O)N1CCSCC1 | -1.9 | 6.4 | -28.9* | 10.0 | 3.7 | 5.1
C/C=C/c1cnc2c(c1)C(=O)N([C@H](C)CO)C[C@H](C)[C@H](CN(C)C(=O)Nc1ccc(OC)cc1)O2 | -0.3 | -9.8[16.7 µM] | 1.2 | 0.4 | -0.7 | -6.8

High-throughput results as filed in PubChem BioAssay.
